The RNAGym collection of RNA variant scans (doi:10.1126/science.aae0568)
Variants at the floor of the assay were thinned out.

B1: tRNA (parent)
chain: GUUCCGUUGGCGUAAUGGUAACGCGUCUCCCUCCUAAGGAGAAGACUGCGGGUUCGAGUCCCGUACGGAACG

Variants of: B1
Test: yeast fitness relative to wild type (ratio to wild type); higher = fitter; tRNA-Arg(CCU), competitive growth, 37 C, YPD
Method in brief: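 Variants of the tRNA-Arg(CCU) gene were chemically synthesised with a 3% per-site mutation rate across 69 sites and placed at the native genomic locus in Saccharomyces cerevisiae. Six parallel replicates of the pooled strains were competed in YPD at 37°C for 24 hours, and gene amplicons from the start and end populations were read by 100-nucleotide paired-end sequencing. Darwinian fitness relative to wild type was derived from changes in genotype frequencies. Genotypes required ≥ 100 starting reads, and estimates < 0.5 were set to 0.5.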
With GUUCCCUUGGCGUAAUGGUAACGGGUCUCGCUCCUAAGGAGAAGACUGCGGGUUCGAGUCCCGUACGGAACG [G6C C24G C30G] the yeast fitness was no more than 0.5.
GUUCCCUUGGCGUAAUGGUAACGUGUCUCCCUCCUAACGGGAAGACUGCGGGUUCGAGUCCCGUGCGGAACG [G6C C24U G38C A40G A65G] showed a yeast fitness of no more than 0.5.
In the case of GUUCCCUUGGCGUAAUGGUAACGUGUCUCCCUCCUAAGGAGAAGACCGCGGGUUCGUGUCCCGUACGGAACG [G6C C24U U47C A57U], the yeast fitness is reported as no more than 0.5.
GUUCCCUUGGCGUAAUGGUAACGCGUAUCCCUCCUAAGGAGAAGACUGCGGGUUCGAGUCCCGUACGGAACG [G6C C27A] gave a yeast fitness of 0.84.
GUUCCCUUGGCGUAAUGGUAACGCGUAUCCCUCCUAAGGAGCAGACUGCGGAUUCAAGUCCCCUACGGAACG [G6C C27A A42C G52A G56A G63C] gave a yeast fitness of no more than 0.5.
With GUUCCCUUGGCGUAAUGGUAACGCGUAUCCCUCCUAAGGAGAAAACUGCGGGUUCGAGUCCCGUACGGAACG [G6C C27A G44A] the yeast fitness was 0.629.
For GUUCCCUUGGCGUAAUGGUAACGCGUGUCCCUCCUAAGGAGAAGACUGCGGGUUCGAGUCCCGUACGGAACG [G6C C27G], the yeast fitness was 0.567.
In the case of GUUCCCUUGGCGUAAUGGUAACGCGUGUCCCUCAUAAGGAGAAGACUGCGGGUUCGAGUCCCGUCCGGAACG [G6C C27G C34A A65C], the yeast fitness is reported as no more than 0.5.
GUUCCCUUGGCGUAAUGGUAACGCGUUUCCCUCCUAAGGAGAAGACUGCGGGUUCGAGUCCCGUACGGAACG [G6C C27U] showed a yeast fitness of 0.933.
For GUUCCCUUGGCGUAAUGGUAACGCGUUUCCCUCCUAAGGAGAAGACUGCGUGUUCGAGUCCCGUACAGAACG [G6C C27U G51U G67A], the yeast fitness was no more than 0.5.
In the case of GUUCCCUUGGCGUAAUGGUAACGCGUUUCCCUCCUAAGGAGAAGACUGCGGGUUCAAGUCUCGUACGGAACG [G6C C27U G56A C61U], the yeast fitness is reported as no more than 0.5.
GUUCCCUUGGCGUAAUGGUAACGCGUCUACCUCCUAAGGGGAAGACUGCGCGUUCGAGUCCCGUACGGAACG [G6C C29A A40G G51C] showed a yeast fitness of 0.657.
GUUCCCUUGGCGUAAUGGUAACGCGUCUGCCUCCUAAGGAGAAGACUGCGGGUUCGAGUCCCGUACGGAACG [G6C C29G] gave a yeast fitness of 0.723.
With GUUCCCUUGGCGUAAUGGUAACGCGUCUGCCUCCUAAGGAGAAGACUGCGGGUUCGAGUACCGUACGGAACG [G6C C29G C60A] the yeast fitness was no more than 0.5.
GUUCCCUUGGCGUAAUGGUAACGCGUCUGCCUCCUAAGGAGAAGACUGCGGGUUCGAGUCCCGUAUGGAACG [G6C C29G C66U] gave a yeast fitness of 0.565.
With GUUCCCUUGGCGUAAUGGUAACGCGUCUGCCUCCUAAGCAGAAGACUGCGGGUUCGAGUCCCGUACGGAACG [G6C C29G G39C] the yeast fitness was 0.931.
Work on GUUCCCUUGGCGUAAUGGUAACGCGUCUUCUUCCUAAGGAGAAGACUGCGGGUGCGAGUCCCGUUCAGAACG [G6C C29U C31U U54G A65U G67A] yielded a yeast fitness of no more than 0.5.
For GUUCCCUUGGCGUAAUGGUAACGCGUCUUCCUCUUAAGGAGAAGACUGCGGGUUCGAGUCCCGUACGGAACG [G6C C29U C34U], the yeast fitness was 0.561.
Variant GUUCCCUUGGCGUAAUGGUAACGCGUCUUCCUCCUAAGGAGAAAACUGCGGGUUCGAGUCCCGUGCGGAACG [G6C C29U G44A A65G] has a yeast fitness of no more than 0.5.
For GUUCCCUUGGCGUAAUGGUAACGCGUCUCACUCCUAAGGAGAAGACUGCGGGUUCGAGUCCCGUACGGAACG [G6C C30A], the yeast fitness was 0.763.
In the case of GUUCCCUUGGCGUAAUGGUAACGCGUCUCACUCCUAAGGAGCAGACUGCGGGUUCGAGUCCCGUACGGAACG [G6C C30A A42C], the yeast fitness is reported as 0.546.
Work on GUUCCCUUGGCGUAAUGGUAACGCGUCUCACUCAUAAGGAGACGACUGCGGGUUCGAGUCCUGUACGGAACG [G6C C30A C34A A43C C62U] yielded a yeast fitness of no more than 0.5.
GUUCCCUUGGCGUAAUGGUAACGCGUCUCGCUCCUCAGGAGAAGACUGCGGGUUCGAAUCCCGUACGGAACG [G6C C30G A36C G58A] showed a yeast fitness of no more than 0.5.
GUUCCCUUGGCGUAAUGGUAACGCGUCUCUCUCCUAAGGAGAAGACUGCGGGUUCGAGUCCCGUACGGAACG [G6C C30U] showed a yeast fitness of 0.784.
With GUUCCCUUGGCGUAAUGGUAACGCGUCUCUCUCCUAAGGAGAAGAAUGCGGGUUCGAGUCCCGUACCGAACG [G6C C30U C46A G67C] the yeast fitness was no more than 0.5.
GUUCCCUUGGCGUAAUGGUAACGCGUCUCUCUCCUAAGGAGAAGACUGCGGGUUCGAGUCGCGUACGGAACG [G6C C30U C61G] showed a yeast fitness of no more than 0.5.
In the case of GUUCCCUUGGCGUAAUGGUAACGCGUCUCCAUCCUAAGGAGAAGACUGCGGGUUCGAGUCCCGUACGGAACG [G6C C31A], the yeast fitness is reported as 0.808.
GUUCCCUUGGCGUAAUGGUAACGCGUCUCCAUUCUAAGGAGAAGACUGCGGGUUCGAGUCCUGUACGGAACG [G6C C31A C33U C62U] showed a yeast fitness of no more than 0.5.
GUUCCCUUGGCGUAAUGGUAACGCGUCUCCAUCCUAAAGAGAAGACUGCGGGUUCGAGUCCCGUGCGGAACG [G6C C31A G38A A65G] gave a yeast fitness of no more than 0.5.
Variant GUUCCCUUGGCGUAAUGGUAACGCGUCUCCAUCCUAAGGAGAAGACUGCGGGUUCGAGUCCCGUACGCAACG [G6C C31A G68C] has a yeast fitness of 0.502.
GUUCCCUUGGCGUAAUGGUAACGCGUCUCCGUGCUAAGGAGAAGACCGCGAGUUCGAGUCCCGUACGGAACG [G6C C31G C33G U47C G51A] showed a yeast fitness of no more than 0.5.
For GUUCCCUUGGCGUAAUGGUAACGCGUCUCCGUCCUAAGGAGAAGAAUGCGGGUUCGAGUCCCCUUCGGAACG [G6C C31G C46A G63C A65U], the yeast fitness was no more than 0.5.
In the case of GUUCCCUUGGCGUAAUGGUAACGCGUCUCCUUCCUAAGGAGAAGACUGCGGGUUCGAGUCCCGUACGGAACG [G6C C31U], the yeast fitness is reported as 0.93.
GUUCCCUUGGCGUAAUGGUAACGCGUCUCCUUCCUGAGGAGAAGACUGCGGCUUCGAGUCCCGUACGAAACG [G6C C31U A36G G52C G68A] gave a yeast fitness of no more than 0.5.
Work on GUUCCCUUGGCGUAAUGGUAACGCGUCUCCUUCCAAAGGAGAAGAGUAUGGGUUCGAGUCCCGUACGGAACG [G6C C31U U35A C46G G48A C49U] yielded a yeast fitness of no more than 0.5.
With GUUCCCUUGGCGUAAUGGUAACGCGUCUCCUUCCUAAGGAGAAGACUGCGGGCUCGAGUCCUGUACGGAACG [G6C C31U U53C C62U] the yeast fitness was no more than 0.5.
GUUCCCUUGGCGUAAUGGUAACGCGUCUCCCUACUAAGGGGAAGACUGCGGGUUCGUGUCCCGUACGGAACG [G6C C33A A40G A57U] showed a yeast fitness of no more than 0.5.
For GUUCCCUUGGCGUAAUGGUAACGCGUCUCCCUACUAAGGAGAAGACUGCGGGUUCAAGACCCGUACGGAACG [G6C C33A G56A U59A], the yeast fitness was no more than 0.5.
